Measured values: ChEMBL document CHEMBL1142968, “Synthetic anticancer vaccine candidates: rational design of antigenic peptide mimetics that activate tumor-specific T-cells” (2007)
*1 amine or outer side, *2 acyl side, *3 side chain or, on linkers, in order; H or OH if unused. Where a SMILES comes first, the peptide text is derived from it. Side-chain parts run from the residue outwards. [ ]: non-standard residue; d: D form. The star is where a group is joined. X2 = O=C([C@@H]1Cc2c([nH]c3ccccc23)CN1CCN[*:1])[*:2]; X8 = O=C(CN(CCN[*:1])Cc1ccc([N+](=O)[O-])cc1)[*:2]; N(2-Aminoethyl)Gly = O=C(CN(CCN[*:3])[*:1])[*:2]; X7 = O=C(CN(CCN[*:1])CCc1c[nH]c2ccccc12)[*:2]; X4 = O=C([C@@H]1Cc2ccccc2CN1CCN[*:1])[*:2]; X9 = O=C(CN(CCN[*:1])Cc1ccnc2ccccc12)[*:2]; X6 = O=C(CN(CCN[*:1])CCc1ccccc1)[*:2]; X3 = O=C(CN(CCN[*:1])Cc1ccccc1)[*:2]; X1 = O=C(Cc1c[nH]c2ccccc12)*; 3Amb = NCc1cccc(C(=O)O)c1; PhAc = O=C(Cc1ccccc1)*; βAla = NCCC(=O)O

Columns and labels:
Homo sapiens = species: Homo sapiens; test: Binding affinity to HLA-A2 in TAP-deficient HLA-A2+T2 cells assessed as fluorescence intensity relative to ELA
How it was run: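 T2 cells (TAP-deficient, HLA-A2+) loaded overnight at 37 °C in serum-free RPMI-1640 with 100 µM compound plus human β2-microglobulin (100 ng/mL). Washed, stained with HLA-A2 mAb HB54 or isotype control (30 min, 4 °C), then PE anti-mouse IgG (30 min); flow cytometry. RFI = specific MFI / control MFI. Value reported as […].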

T-cell [1] = test: Stimulation of INFgamma production in 10C10 T cells at 10 uM by flow cytometry; assay type: functional, Homo sapiens
How it was run: (§1)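 Melan-A/MART-1-specific CD8 clones. T2 cells are pulsed 1 h at 37 °C with 10 µM compound and washed. 2 × 10^5 of them are co-cultured with 10^5 clone cells in RPMI-1640/10% FCS with brefeldin A (10 µg/mL) for 6 h at 37 °C. Cells are fixed in 4% PFA, then saponin-permeabilized and stained with PE anti-IFN-γ (5 µg/mL, 30 min). Flow cytometry on 10^4 events gives the % IFN-γ+ cells and the MFI.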

T-cell [2] = test: Stimulation of INFgamma production in M77.84 T cells at 10 uM by flow cytometry; assay type: functional, Homo sapiens; how it was run: as §1
T-cell [3] = test: Stimulation of INFgamma production in M199.2.7 T cells at 10 uM by flow cytometry; assay type: functional, Homo sapiens; how it was run: as §1
T-cell [4] = test: Stimulation of INFgamma production in M199.3.2 T cells at 10 uM by flow cytometry; assay type: functional, Homo sapiens; how it was run: as §1
[5] = Stimulation of INFgamma production in MEL1.37 T cells at 10 uM by flow cytometry; assay type: functional, Homo sapiens; how it was run: as §1
T-cell [6] = test: Stimulation of INFgamma production in CDM41 ELA1 T cells at 10 uM by flow cytometry; assay type: functional, Homo sapiens; how it was run: as §1
T-cell [7] = test: Stimulation of INFgamma production in M17.29 ELA1 T cells at 10 uM by flow cytometry; assay type: functional, Homo sapiens; how it was run: as §1
T-cell [8] = test: Stimulation of INFgamma production in CDM41 T cells at 10 uM by flow cytometry; assay type: functional, Homo sapiens; how it was run: as §1
T-cell [9] = test: Stimulation of INFgamma production in M17.29 T cells at 10 uM by flow cytometry; assay type: functional, Homo sapiens; how it was run: as §1
T-cell [10] = test: Stimulation of INFgamma production in MEL1.38 T cells at 10 uM by flow cytometry; assay type: functional, Homo sapiens

Ratio (Homo sapiens) | Structure (SMILES) | Activity (T-cell [2]) | Activity (T-cell [3]) | Activity [5] | other results
0.86 | CC(C)C[C@H](NC(=O)CCN)C(=O)N[C@@H](C)C(=O)NCCN(CCc1c[nH]c2ccccc12)CC(=O)NCc1cccc(C(=O)N[C@@H](CC(C)C)C(=O)N[C@H](C(=O)N[C@H](C(=O)O)C(C)C)[C@@H](C)O)c1 (H-[βAla]LA[X7][3Amb]LTV-OH) | – | – | – | –
0.85 | CC[C@H](C)[C@H](NC(=O)CNC(=O)CN(CCNC(=O)[C@H](C)NC(=O)[C@H](CC(C)C)NC(=O)[C@@H](N)CCC(=O)O)Cc1ccc([N+](=O)[O-])cc1)C(=O)N[C@@H](CC(C)C)C(=O)N[C@H](C(=O)N[C@H](C(=O)O)C(C)C)[C@@H](C)O | 0% | 0% | 0% | Activity (T-cell [1]): 0%; Activity (T-cell [4]): 0%; Activity (T-cell [6]): 64%; Activity (T-cell [7]): 0%
0.25 | CC(C)C[C@H](NC(=O)CCN)C(=O)N[C@@H](C)C(=O)NCCN(CCc1ccccc1)CC(=O)NCc1cccc(C(=O)N[C@@H](CC(C)C)C(=O)N[C@H](C(=O)N[C@H](C(=O)O)C(C)C)[C@@H](C)O)c1 (H-[βAla]LA[X6][3Amb]LTV-OH) | – | – | – | –
– | CC[C@H](C)[C@H](NC(=O)CNC(=O)[C@H](Cc1c[nH]c2ccccc12)NC(=O)CNC(=O)[C@H](C)NC(=O)[C@H](CC(C)C)NC(=O)[C@@H](N)CCC(=O)O)C(=O)N[C@@H](CC(C)C)C(=O)N[C@H](C(=O)N[C@H](C(=O)O)C(C)C)[C@@H](C)O | 90% | 15% | 81% | Activity (T-cell [1]): 0%; Activity (T-cell [4]): 54%; Activity (T-cell [6]): 47%; Activity (T-cell [7]): 55%
1.71 | CC[C@H](C)[C@H](NCCNC(=O)[C@H](Cc1ccc(O)cc1)NCCNC(=O)[C@H](C)NC(=O)[C@H](CC(C)C)NC(=O)[C@@H](N)CCC(=O)O)C(=O)N[C@@H](CC(C)C)C(=O)N[C@H](C(=O)N[C@H](C(=O)O)C(C)C)[C@@H](C)O | – | – | – | –
0.9 | CC[C@H](C)[C@H](NC(=O)CNC(=O)CN(CCNC(=O)[C@H](C)NC(=O)[C@H](CC(C)C)NC(=O)[C@@H](N)CCC(=O)O)Cc1ccccc1)C(=O)N[C@@H](CC(C)C)C(=O)N[C@H](C(=O)N[C@H](C(=O)O)C(C)C)[C@@H](C)O | – | – | – | –
0.7 | CC[C@H](C)[C@H](NC(=O)CNC(=O)CN(CCNC(=O)[C@H](C)NC(=O)[C@H](CC(C)C)NC(=O)[C@@H](N)CCC(=O)O)Cc1cccc2ccccc12)C(=O)N[C@@H](CC(C)C)C(=O)N[C@H](C(=O)N[C@H](C(=O)O)C(C)C)[C@@H](C)O | – | – | – | –
0.86 | CC[C@H](C)[C@H](NC(=O)CNC(=O)CN(CCNC(=O)[C@H](C)NC(=O)[C@H](CC(C)C)NC(=O)[C@@H](N)CCC(=O)O)CC1CCCCC1)C(=O)N[C@@H](CC(C)C)C(=O)N[C@H](C(=O)N[C@H](C(=O)O)C(C)C)[C@@H](C)O | – | – | – | –
1.61 | CC[C@H](C)[C@H](NCCNC(=O)[C@H](Cc1c[nH]c2ccccc12)NCCNC(=O)[C@H](C)NC(=O)[C@H](CC(C)C)NC(=O)[C@@H](N)CCC(=O)O)C(=O)N[C@@H](CC(C)C)C(=O)N[C@H](C(=O)N[C@H](C(=O)O)C(C)C)[C@@H](C)O | – | – | – | –
– | CC[C@H](C)[C@H](NC(=O)CNC(=O)[C@H](Cc1ccccc1)NC(=O)CNC(=O)[C@H](C)NC(=O)[C@H](CC(C)C)NC(=O)[C@@H](N)CCC(=O)O)C(=O)N[C@@H](CC(C)C)C(=O)N[C@H](C(=O)N[C@H](C(=O)O)C(C)C)[C@@H](C)O | 32% | 7% | 71% | Activity (T-cell [4]): 83%; Activity (T-cell [6]): 58%; Activity (T-cell [7]): 48%
1.02 | CC(C)C[C@H](NC(=O)CCN)C(=O)N[C@@H](C)C(=O)NCCN(CC(=O)NCc1cccc(C(=O)N[C@@H](CC(C)C)C(=O)N[C@H](C(=O)N[C@H](C(=O)O)C(C)C)[C@@H](C)O)c1)C(=O)Cc1c[nH]c2ccccc12 (X1-[N(2-Aminoethyl)Gly]([Ala-Leu-βAla])[3Amb]LTV-OH) | 12% | 25% | 89% | Activity (T-cell [8]): 31%; Activity (T-cell [9]): 27%; Activity (T-cell [1]): 0%; Activity (T-cell [10]): 44%
0.79 | CC[C@H](C)[C@H](NC(=O)CNC(=O)CN(CCNC(=O)[C@H](C)NC(=O)[C@H](CC(C)C)NC(=O)[C@@H](N)CCC(=O)O)Cc1ccnc2ccccc12)C(=O)N[C@@H](CC(C)C)C(=O)N[C@H](C(=O)N[C@H](C(=O)O)C(C)C)[C@@H](C)O | 0% | 0% | 3% | Activity (T-cell [1]): 0%; Activity (T-cell [4]): 0%; Activity (T-cell [6]): 69%; Activity (T-cell [7]): 0%
1.31 | CC(C)C[C@H](NC(=O)CCN)C(=O)N[C@@H](C)C(=O)NCCN(CC(=O)NCc1cccc(C(=O)N[C@@H](CC(C)C)C(=O)N[C@H](C(=O)N[C@H](C(=O)O)C(C)C)[C@@H](C)O)c1)Cc1ccnc2ccccc12 (H-[βAla]LA[X9][3Amb]LTV-OH) | – | – | – | –
0.81 | CC(C)C[C@H](NC(=O)CCN)C(=O)N[C@@H](C)C(=O)NCCN1Cc2[nH]c3ccccc3c2C[C@H]1C(=O)NCc1cccc(C(=O)N[C@@H](CC(C)C)C(=O)N[C@H](C(=O)N[C@H](C(=O)O)C(C)C)[C@@H](C)O)c1 (H-[βAla]LA[X2][3Amb]LTV-OH) | – | – | – | –
0.54 | CC(C)C[C@H](NC(=O)CCN)C(=O)N[C@@H](C)C(=O)NCCN(CC(=O)NCc1cccc(C(=O)N[C@@H](CC(C)C)C(=O)N[C@H](C(=O)N[C@H](C(=O)O)C(C)C)[C@@H](C)O)c1)C(=O)Cc1ccccc1 (PhAc-[N(2-Aminoethyl)Gly]([Ala-Leu-βAla])[3Amb]LTV-OH) | – | – | – | –
0.96 | CC[C@H](C)[C@H](NC(=O)CNC(=O)CN(CCNC(=O)[C@H](C)NC(=O)[C@H](CC(C)C)NC(=O)CCN)Cc1ccccc1)C(=O)N[C@@H](CC(C)C)C(=O)N[C@H](C(=O)N[C@H](C(=O)O)C(C)C)[C@@H](C)O | – | – | – | –
0.95 | CC(C)C[C@H](NC(=O)CCN)C(=O)N[C@@H](C)C(=O)NCCN(CC(=O)NCc1cccc(C(=O)N[C@@H](CC(C)C)C(=O)N[C@H](C(=O)N[C@H](C(=O)O)C(C)C)[C@@H](C)O)c1)Cc1ccccc1 (H-[βAla]LA[X3][3Amb]LTV-OH) | – | – | – | –
0.64 | CC(C)C[C@H](NC(=O)CCN)C(=O)N[C@@H](C)C(=O)NCCN1Cc2ccccc2C[C@H]1C(=O)NCc1cccc(C(=O)N[C@@H](CC(C)C)C(=O)N[C@H](C(=O)N[C@H](C(=O)O)C(C)C)[C@@H](C)O)c1 (H-[βAla]LA[X4][3Amb]LTV-OH) | – | – | – | –
0.83 | CC[C@H](C)[C@H](NC(=O)CNC(=O)CN(CCNC(=O)[C@H](C)NC(=O)[C@H](CC(C)C)NC(=O)[C@@H](N)CCC(=O)O)Cc1ccc(O)cc1)C(=O)N[C@@H](CC(C)C)C(=O)N[C@H](C(=O)N[C@H](C(=O)O)C(C)C)[C@@H](C)O | 0% | 0% | 0% | Activity (T-cell [1]): 0%; Activity (T-cell [4]): 0%; Activity (T-cell [6]): 46%; Activity (T-cell [7]): 0%
0.86 | CC(C)C[C@H](NC(=O)CCN)C(=O)N[C@@H](C)C(=O)NCCN(CC(=O)NCc1cccc(C(=O)N[C@@H](CC(C)C)C(=O)N[C@H](C(=O)N[C@H](C(=O)O)C(C)C)[C@@H](C)O)c1)Cc1ccc([N+](=O)[O-])cc1 (H-[βAla]LA[X8][3Amb]LTV-OH) | – | – | – | –
– | CC[C@H](C)[C@H](NC(=O)CNC(=O)[C@H](Cc1ccc(O)cc1)NC(=O)CNC(=O)[C@H](C)NC(=O)[C@H](CC(C)C)NC(=O)[C@@H](N)CCC(=O)O)C(=O)N[C@@H](CC(C)C)C(=O)N[C@H](C(=O)N[C@H](C(=O)O)C(C)C)[C@@H](C)O | 4% | 0% | 84% | Activity (T-cell [1]): 0%; Activity (T-cell [4]): 78%; Activity (T-cell [6]): 63%; Activity (T-cell [7]): 32%
